Test results from ChEMBL document CHEMBL1124603, “Renin inhibitors. Synthesis of transition-state analogue inhibitors containing phosphorus acid derivatives at the scissile bond” (J Med Chem, 1989).
Starred links: 1 amine or outer side, 2 acyl side, 3 side chain; linkers in the order of their positions; H or OH if unused. Non-standard residues stand in square brackets, D forms with d. Residues, ends and D or L forms follow the SMILES beside them. ξ: configuration not given here. *: point of attachment. ξLeuψ(P(O)(OH)CH2)ξVal = CC(C)CC(N[*:1])P(=O)(O)CC(C(=O)[*:2])C(C)C; X1 = CC(C)CC(N[*:1])P(=O)(O)C[C@@H](C(=O)[*:2])C(C)C; X2 = CC(C)CC(N[*:1])P(=O)(O)CCC(=O)[*:2]; X3 = CC(C)CC(N[*:1])P(=O)(O)CC(=O)[*:2]; NMeH = CN[C@@H](Cc1c[nH]cn1)C(=O)O; NMeF = CN[C@@H](Cc1ccccc1)C(=O)O; ξR = N=C(N)NCCCC(N)C(=O)O; Cbz = O=C(OCc1ccccc1)*; Boc = CC(C)(C)OC(=O)*; OtBu = CC(C)(C)O*

What follows are compounds tested against T1, Renin (Homo sapiens, UniProt P00797) (assay: In vitro inhibition against human plasma renin at pH 7.2 was determined).
T1 sequence (P00797 whole entry): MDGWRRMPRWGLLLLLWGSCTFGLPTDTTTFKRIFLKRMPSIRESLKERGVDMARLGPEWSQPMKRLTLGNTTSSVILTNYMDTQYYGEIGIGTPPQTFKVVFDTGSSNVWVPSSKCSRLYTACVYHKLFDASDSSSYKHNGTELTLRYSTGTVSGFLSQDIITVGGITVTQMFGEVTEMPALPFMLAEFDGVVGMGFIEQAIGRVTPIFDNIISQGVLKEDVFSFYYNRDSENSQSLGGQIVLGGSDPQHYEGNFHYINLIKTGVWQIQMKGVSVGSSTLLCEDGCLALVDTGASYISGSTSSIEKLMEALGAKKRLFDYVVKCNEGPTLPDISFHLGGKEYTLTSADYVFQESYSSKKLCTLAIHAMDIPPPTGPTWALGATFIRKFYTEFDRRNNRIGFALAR
Format: cell-free
How it was run: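 Human plasma renin activity assayed in vitro at pH 7.2 with the synthetic peptides added. IC50 is the peptide concentration that lowered plasma renin activity by 50%.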

SMILES	IC50 [µM]
CC(C)CC(NC(=O)[C@H](Cc1c[nH]cn1)NC(=O)[C@H](Cc1ccccc1)NC(=O)[C@H]1CCCN1C(=O)OCc1ccccc1)P(=O)(O)O (some centres not stated)	6.4
CC[C@H](C)[C@H](NC(=O)CCP(=O)(O)[C@@H](CC(C)C)NC(=O)[C@H](Cc1c[nH]cn1)NC(=O)[C@H](Cc1ccccc1)NC(=O)[C@H]1CCCN1C(=O)[C@H](CCCN=C(N)N)NC(=O)[C@H](CCCN=C(N)N)NC(=O)OCc1ccccc1)C(=O)N[C@@H](Cc1c[nH]cn1)C(N)=O	10
CC[C@H](C)[C@H](NC(=O)[C@@H](CP(=O)(O)[C@@H](CC(C)C)NC(=O)[C@H](Cc1c[nH]cn1)NC(=O)[C@H](Cc1ccccc1)NC(=O)[C@H]1CCCN1C(=O)[C@H](CCCN=C(N)N)NC(=O)[C@H](CCCN=C(N)N)NC(=O)OCc1ccccc1)C(C)C)C(=O)N[C@@H](Cc1c[nH]cn1)C(N)=O	0.1
COC(=O)C(CP(=O)(O)C(CC(C)C)NC(=O)CC(O)C(CC(C)C)NC(=O)[C@H](Cc1cnc[nH]1)NC(=O)[C@H](Cc1ccccc1)NC(=O)OCc1ccccc1)C(C)C (some centres not stated)	> 30
COC(=O)CC(O)[C@H](CC(C)C)NC(=O)[C@H](C)NC(=O)C(CP(=O)(O)C(CC(C)C)NC(=O)[C@H](Cc1c[nH]cn1)NC(=O)[C@H](Cc1ccccc1)NC(=O)[C@H]1CCCN1C(=O)OCc1ccccc1)C(C)C (some centres not stated)	0.9
CC[C@H](C)[C@H](NC(=O)C(CP(=O)(O)C(CC(C)C)NC(=O)[C@H](Cc1cnc[nH]1)NC(=O)[C@H](Cc1ccccc1)NC(=O)[C@H]1CCCN1C(=O)[C@H](Cc1cnc[nH]1)NC(=O)[C@H]1CCCN1)C(C)C)C(=O)N[C@@H](Cc1cnc[nH]1)C(=O)N[C@@H](CCCCN)C(=O)O (some centres not stated)	0.07
CC[C@H](C)[C@H](NC(=O)C(CP(=O)(O)C(CC(C)C)NC(=O)[C@H](Cc1cnc[nH]1)NC(=O)[C@H](Cc1ccccc1)NC(=O)[C@H]1CCCN1C(=O)OCc1ccccc1)C(C)C)C(=O)N[C@@H](Cc1cnc[nH]1)C(N)=O (some centres not stated)	0.6
CC(C)CC(NC(=O)[C@H](Cc1cnc[nH]1)NC(=O)[C@H](Cc1ccccc1)NC(=O)[C@H]1CCCN1C(=O)OCc1ccccc1)[PH](=O)O (some centres not stated)	> 30
CC[C@H](C)[C@H](NC(=O)C(CP(=O)(O)C(CC(C)C)NC(=O)[C@H](Cc1ccccc1)NC(=O)[C@H](Cc1ccccc1)NC(=O)OC(C)(C)C)C(C)C)C(=O)N[C@@H](Cc1cnc[nH]1)C(N)=O (some centres not stated) (Boc-FF[ξLeuψ(P(O)(OH)CH2)ξVal]IH-NH2)	6
CC[C@H](C)[C@H](NC(=O)C(CP(=O)(O)C(CC(C)C)NC(=O)[C@H](Cc1ccccc1)N(C)C(=O)[C@H](Cc1ccccc1)NC(=O)OC(C)(C)C)C(C)C)C(=O)N[C@@H](Cc1c[nH]cn1)C(N)=O (some centres not stated) (Boc-F[NMeF][ξLeuψ(P(O)(OH)CH2)ξVal]IH-NH2)	> 30
CC[C@H](C)[C@H](NC(=O)C(CP(=O)(O)C(CC(C)C)NC(=O)[C@H](Cc1c[nH]cn1)N(C)C(=O)[C@H](Cc1ccccc1)NC(=O)OC(C)(C)C)C(C)C)C(=O)N[C@@H](Cc1c[nH]cn1)C(N)=O (some centres not stated) (Boc-F[NMeH][ξLeuψ(P(O)(OH)CH2)ξVal]IH-NH2)	> 30
CC[C@H](C)[C@H](NC(=O)[C@H](CP(=O)(O)C(CC(C)C)NC(=O)[C@H](Cc1cnc[nH]1)NC(=O)[C@H](Cc1ccccc1)NC(=O)OCc1ccccc1)C(C)C)C(=O)N[C@@H](Cc1cnc[nH]1)C(N)=O (some centres not stated) (Cbz-FH[X1]IH-NH2)	2
CC[C@H](C)[C@H](NC(=O)CCP(=O)(O)C(CC(C)C)NC(=O)[C@H](Cc1cnc[nH]1)NC(=O)[C@H](Cc1ccccc1)NC(=O)OCc1ccccc1)C(=O)N[C@@H](Cc1cnc[nH]1)C(N)=O (some centres not stated) (Cbz-FH[X2]IH-NH2)	> 30
CC[C@H](C)[C@H](NC(=O)CP(=O)(O)C(CC(C)C)NC(=O)[C@H](Cc1cnc[nH]1)NC(=O)[C@H](Cc1ccccc1)NC(=O)OCc1ccccc1)C(=O)N[C@@H](Cc1cnc[nH]1)C(N)=O (some centres not stated) (Cbz-FH[X3]IH-NH2)	> 30
CC[C@H](C)[C@H](NC(=O)C(CP(=O)(O)C(CC(C)C)NC(=O)[C@H](Cc1cnc[nH]1)NC(=O)[C@H](Cc1ccccc1)NC(=O)OCc1ccccc1)C(C)C)C(=O)N[C@@H](Cc1ccccc1)C(N)=O (some centres not stated) (Cbz-FH[ξLeuψ(P(O)(OH)CH2)ξVal]IF-NH2)	5
CC[C@H](C)[C@H](NC(=O)C(CP(=O)(O)C(CC(C)C)NC(=O)[C@H](Cc1c[nH]cn1)NC(=O)[C@H](Cc1ccccc1)NC(=O)OCc1ccccc1)C(C)C)C(=O)NC(CCCN=C(N)N)C(=O)OC(C)(C)C (some centres not stated) (Cbz-FH[ξLeuψ(P(O)(OH)CH2)ξVal]I[ξR]-OtBu)	> 30
CC[C@H](C)[C@H](NC(=O)C(CP(=O)(O)C(CC(C)C)NC(=O)[C@H](Cc1c[nH]cn1)NC(=O)[C@H](Cc1ccccc1)NC(=O)CNC(=O)OCc1ccccc1)C(C)C)C(=O)N[C@@H](Cc1c[nH]cn1)C(N)=O (some centres not stated) (Cbz-GFH[ξLeuψ(P(O)(OH)CH2)ξVal]IH-NH2)	0.8
